Results of several laboratories.
Compare with care: the assays were run in different laboratories.
PIK3CA C420R: Phosphatidylinositol 4,5-bisphosphate 3-kinase catalytic subunit alpha isoform (PIK3CA, Homo sapiens, UniProt P42336, C420R)
PIK3CA: Phosphatidylinositol 4,5-bisphosphate 3-kinase catalytic subunit alpha isoform (PIK3CA, Homo sapiens, UniProt P42336)
PIK3CA Q546K: Phosphatidylinositol 4,5-bisphosphate 3-kinase catalytic subunit alpha isoform (PIK3CA, Homo sapiens, UniProt P42336, Q546K)
PIK3CA H1047L: Phosphatidylinositol 4,5-bisphosphate 3-kinase catalytic subunit alpha isoform (PIK3CA, Homo sapiens, UniProt P42336, H1047L)
PIK3CA I800L: Phosphatidylinositol 4,5-bisphosphate 3-kinase catalytic subunit alpha isoform (PIK3CA, Homo sapiens, UniProt P42336, I800L)
PIK3CA M1043I: Phosphatidylinositol 4,5-bisphosphate 3-kinase catalytic subunit alpha isoform (PIK3CA, Homo sapiens, UniProt P42336, M1043I)
PIK3CA E545K: Phosphatidylinositol 4,5-bisphosphate 3-kinase catalytic subunit alpha isoform (PIK3CA, Homo sapiens, UniProt P42336, E545K)
PIK3CA E542K: Phosphatidylinositol 4,5-bisphosphate 3-kinase catalytic subunit alpha isoform (PIK3CA, Homo sapiens, UniProt P42336, E542K)
PIK3CA H1047Y: Phosphatidylinositol 4,5-bisphosphate 3-kinase catalytic subunit alpha isoform (PIK3CA, Homo sapiens, UniProt P42336, H1047Y)

SMILES	target	observed	method	concentration	remaining binding [%]
O=C1CCc2cc(Nc3cc(OC4CCOCC4)c([N+](=O)[O-])cc3Cl)ccc2N1	PIK3CA C420R	cell-free assay	competition with immobilised ligand	1 µM	97
COc1cnc(Nc2cccc(S(N)(=O)=O)c2)nc1N1CCN(c2ccccc2)CC1	PIK3CA	binding	competition with immobilised ligand	1 µM	98
CN(C)c1nccc(-c2cnn3ncccc23)n1	PIK3CA C420R	binding	–	1 µM	100
CCCOc1ccc([C@H]2[C@H](C(=O)O)[C@@H](c3ccc4c(c3)OCO4)CN2CC(=O)Nc2c(CC)cccc2CC)cc1	PIK3CA	cell-free assay	competition with immobilised ligand	1 µM	80
Cc1cnc(Nc2ccc(C(=O)N3CCC(N4CCCC4)CC3)cc2)nc1-c1cc2ccccc2s1	PIK3CA C420R	binding	competition with immobilised ligand	1 µM	83
FC(F)(F)c1ccc2c(c1)nc(-c1cccnc1)n2C1CC1	PIK3CA Q546K	cell-free assay	competition with immobilised ligand	1 µM	99
O=C(NCCCN1CCOCC1)c1ccc(Nc2ncc(Cl)c(-c3ccc(Cl)s3)n2)cc1	PIK3CA H1047L	binding	competition with immobilised ligand	1 µM	100
CN(C)c1ncc(F)c(-c2cnn3ncccc23)n1	PIK3CA I800L	binding	–	1 µM	46
O=C(c1ccc(Nc2nccc(-c3cc4ccccc4s3)n2)cc1)N1CCC(N2CCCC2)CC1	Phosphatidylinositol 4,5-bisphosphate 3-kinase catalytic subunit alpha isoform (PIK3CA, Homo sapiens, UniProt P42336, E545A)	binding	competition with immobilised ligand	1 µM	100
O=C(NCC1CCOCC1)c1n[nH]cc1NC(=O)c1c(F)cccc1F	PIK3CA M1043I	binding	competition with immobilised ligand	1 µM	100
CN1CCN(c2ccc(Nc3nccc(-c4cccc([N+](=O)[O-])c4)n3)cc2C(F)(F)F)CC1	PIK3CA M1043I	binding	–	10 µM	35
C[C@@H]1CN(c2cc(-c3n[nH]c4ccc(OC5(C)CC5)cc34)ncn2)C[C@H](C)O1	PIK3CA H1047L	cell-free assay	competition with immobilised ligand	0.1 µM	87
CNC(=O)[C@@H]1CC[C@@H](n2c(-c3ccc4cnccc4c3)nc3ccc(C(=O)NCc4cccc(C(N)=O)c4)cc32)C1	PIK3CA I800L	binding	competition with immobilised ligand	1 µM	85
O=C(c1ccc(Nc2ncc(Cl)c(-c3ccc(Cl)s3)n2)cc1)N1CCC(N2CCCC2)CC1	PIK3CA	binding	competition with immobilised ligand	1 µM	100
Nc1ncc2c(n1)-c1c([nH]c3ccc(C#CC4CC4)cc13)CCCC2	PIK3CA H1047L	binding	competition with immobilised ligand	1 µM	80
CN(C)c1nccc(-c2cnc3ncccn23)n1	PIK3CA E545K	binding	–	1 µM	82
Cc1c(-c2ccccc2)oc2c(C(=O)OCCN3CCCCC3)cccc2c1=O	PIK3CA	cell-free assay	competition with immobilised ligand	0.1 µM	100
CC1CCCN1c1nccc(-c2cnn3ncccc23)n1 (stereo not shown)	PIK3CA E545K	binding	–	1 µM	100
O=C(NCCCN1CCOCC1)c1ccc(Nc2nccc(-c3cc4ccccc4s3)n2)cc1	PIK3CA Q546K	binding	competition with immobilised ligand	1 µM	81

SMILES	target	observed	method	concentration	remaining binding [%]
C[C@@H]1CCN(c2nccc(-c3cnn4ncccc34)n2)C1	PIK3CA E542K	binding	–	1 µM	82
CCN1CCN(Cc2ccc(C(=O)Nc3ccc(C)c(Oc4ccc5c(c4)CC(=O)N5)c3)cc2C(F)(F)F)CC1	PIK3CA E545K	binding	competition with immobilised ligand	1 µM	93
CC1=C(C#N)C(c2ccc3c(c2)c(NC(=O)c2ccccc2C)nn3C)C(C#N)=C(C)N1	PIK3CA Q546K	cell-free assay	competition with immobilised ligand	1 µM	87
C[C@@H](c1ccc(-n2cnc3c(N)ncnc32)cc1)N1CCc2nn(C)c(Cc3ccccc3)c2C1=O	PIK3CA E545K	binding	competition with immobilised ligand	0.1 µM	67
CC(=O)c1c(NS(C)(=O)=O)c2cc(-c3ccc(Cl)cc3)c(-c3ccc(Cl)cc3Cl)nc2n(C)c1=O	PIK3CA	cell-free assay	competition with immobilised ligand	1 µM	100
CN1CCN(c2ccc(Nc3nccc(-c4ccccc4)n3)cc2C(F)(F)F)CC1	PIK3CA E542K	binding	–	10 µM	70
O=C(Nc1c[nH]nc1C(=O)NC1CCNCC1)c1cc(F)cc(F)c1	PIK3CA Q546K	binding	competition with immobilised ligand	1 µM	100
Cn1nc(C(F)(F)F)cc1-c1cnc(N2CCc3cc(S(=O)(=O)Nc4c(F)cc(Cl)cc4F)cc(N4CCCC4=O)c32)nc1	PIK3CA E545K	cell-free assay	competition with immobilised ligand	1 µM	82
N[C@H]1CCN(c2nccc(-c3cnn4ncccc34)n2)C1	PIK3CA E542K	binding	–	1 µM	83
COc1cnc(Nc2cccc(S(N)(=O)=O)c2)nc1N1CCN(c2ccccc2)C(=O)C1	PIK3CA H1047Y	binding	competition with immobilised ligand	1 µM	81
COc1ncc2cc3ccccc3nc2c1C#N	PIK3CA E542K	cell-free assay	competition with immobilised ligand	5 µM	100
c1cncc(-c2cccc(Nc3nccc(NC4CCCCC4)n3)c2)c1	PIK3CA	binding	competition with immobilised ligand	10 µM	100
O=C(c1ccc(Nc2ncc(Cl)c(-c3cc4ccccc4s3)n2)cc1)N1CCC(N2CCCC2)CC1	PIK3CA E542K	binding	competition with immobilised ligand	1 µM	97
COc1ccnn2ncc(-c3ccnc(N(C)C)n3)c12	PIK3CA I800L	binding	–	1 µM	94
C=CC(=O)N1CCC(C(=O)NCC(=O)N2CCN(c3nc(-c4cnc(N)nc4C(F)F)nc(N4CCOCC4)n3)CC2)CC1	PIK3CA E545K	binding	competition with immobilised ligand	1 µM	0
Cc1c(NC(=O)c2cc(C(N)=O)nc3cc(F)ccc23)c(C(F)(F)F)nn1Cc1ccc(C#N)cc1	PIK3CA H1047Y	cell-free assay	competition with immobilised ligand	1 µM	86
CN(CCCC(F)(F)F)c1nccc(-c2cnn3ncccc23)n1	PIK3CA Q546K	binding	–	1 µM	69
N#Cc1ccccc1CSc1nnc2c(n1)[nH]c1ccccc12	PIK3CA	binding	competition with immobilised ligand	10 µM	100
